From ChEMBL document CHEMBL4002604, “Evaluation of biological properties of 3,3',4,4'-benzophenonetetracarboxylic dianhydride derivatives and their ability to inhibit hexokinase activity” (2017)
The source made the active and inactive calls. The calls are words filed in the database; no cut-off is given here.

Key:
[1] = test system: P19; test: Cytotoxicity against differentiated mouse P19 cells assessed as cell mass at 1 to 100 uM after 24 hrs by SRB assay relative to control; format: functional
In short: (§1)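 Cell mass by SRB assay in P19 cells (CRL-1825), either undifferentiated (P19SCs) or differentiated (P19dCs). Cells exposed to 1, 10 or 100 µM for 24, 48 or 72 h. Values expressed relative to untreated control. Means ± SD from at least 4 independent measurements, 6 repeats each. Significance vs control at p<0.05.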

[2] = test system: P19; test: Cytotoxicity against undifferentiated mouse P19 cells assessed as metabolic activity at 1 to 100 uM after 72 hrs by resazurin assay relative to control; format: functional
In short: (§2)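 Metabolic activity by resazurin reduction in undifferentiated (P19SCs) or differentiated (P19dCs) P19 cells. Exposure to 1, 10 or 100 µM for 24, 48 or 72 h. Read-out relative to untreated control. Significance vs control at p<0.05.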

[3] = test system: P19; test: Cytotoxicity against differentiated mouse P19 cells assessed as cell mass at 1 to 100 uM after 72 hrs by SRB assay relative to control; format: functional; in short: as §1
[4] = test system: P19; test: Cytotoxicity against undifferentiated mouse P19 cells assessed as metabolic activity at 1 to 100 uM after 24 hrs by resazurin assay relative to control; format: functional; in short: as §2
[5] = test system: P19; test: Cytotoxicity against undifferentiated mouse P19 cells assessed as cell mass at 1 to 100 uM after 72 hrs by SRB assay relative to control; format: functional; in short: as §1
[6] = test system: P19; test: Cytotoxicity against differentiated mouse P19 cells assessed as metabolic activity at 1 to 100 uM after 72 hrs by resazurin assay relative to control; format: functional; in short: as §2
[7] = test system: P19; test: Cytotoxicity against differentiated mouse P19 cells assessed as metabolic activity at 1 to 100 uM after 24 hrs by resazurin assay relative to control; format: functional; in short: as §2
[8] = test system: P19; test: Cytotoxicity against differentiated mouse P19 cells assessed as cell mass at 1 to 100 uM after 48 hrs by SRB assay relative to control; format: functional; in short: as §1
[9] = test system: P19; test: Cytotoxicity against undifferentiated mouse P19 cells assessed as metabolic activity at 1 to 100 uM after 48 hrs by resazurin assay relative to control; format: functional; in short: as §2
[10] = test system: P19; test: Cytotoxicity against differentiated mouse P19 cells assessed as metabolic activity at 1 to 100 uM after 48 hrs by resazurin assay relative to control; format: functional; in short: as §2
[11] = test system: P19; test: Cytotoxicity against undifferentiated mouse P19 cells assessed as cell mass at 1 to 100 uM after 48 hrs by SRB assay relative to control; format: functional; in short: as §1
[12] = test system: P19; test: Cytotoxicity against undifferentiated mouse P19 cells assessed as cell mass at 1 to 100 uM after 24 hrs by SRB assay relative to control; format: functional; in short: as §1
[13] = test system: P19; test: Cytotoxicity against differentiated mouse P19 cells assessed as mitochondrial superoxide anion level at 1 uM after 72 hrs by MitoSox dye based fluorescence assay relative to control; format: functional
In short: (§3)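 Undifferentiated (P19SCs) or differentiated (P19dCs) P19 cells incubated 24 or 72 h with 1 or 100 µM. Mitochondrial membrane potential and mitochondrial superoxide levels measured and expressed relative to untreated control. Means ± SD from 4 independent measurements, at least 4 repeats each. Significance at p<0.05.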

[14] = test system: P19; test: Cytotoxicity against differentiated mouse P19 cells assessed as mitochondrial membrane potential at 100 uM after 72 hrs by TMRF dye based fluorescence assay relative to control; format: functional; in short: as §3
[15] = test system: P19; test: Cytotoxicity against undifferentiated mouse P19 cells assessed as mitochondrial membrane potential at 1 uM after 72 hrs by TMRF dye based fluorescence assay relative to control; format: functional; in short: as §3
[16] = test system: P19; test: Cytotoxicity against differentiated mouse P19 cells assessed as mitochondrial superoxide anion level at 1 uM after 24 hrs by MitoSox dye based fluorescence assay relative to control; format: functional; in short: as §3
[17] = test system: P19; test: Cytotoxicity against undifferentiated mouse P19 cells assessed as mitochondrial membrane potential at 100 uM after 72 hrs by TMRF dye based fluorescence assay relative to control; format: functional; in short: as §3
[18] = test system: P19; test: Cytotoxicity against differentiated mouse P19 cells assessed as mitochondrial membrane potential at 1 uM after 24 hrs by TMRF dye based fluorescence assay relative to control; format: functional; in short: as §3
[19] = test system: P19; test: Cytotoxicity against undifferentiated mouse P19 cells assessed as mitochondrial superoxide anion level at 1 uM after 72 hrs by MitoSox dye based fluorescence assay relative to control; format: functional; in short: as §3
[20] = test system: P19; test: Cytotoxicity against undifferentiated mouse P19 cells assessed as mitochondrial superoxide anion level at 100 uM after 72 hrs by MitoSox dye based fluorescence assay relative to control; format: functional; in short: as §3
[21] = test system: P19; test: Cytotoxicity against differentiated mouse P19 cells assessed as mitochondrial superoxide anion level at 100 uM after 72 hrs by MitoSox dye based fluorescence assay relative to control; format: functional; in short: as §3
[22] = test system: P19; test: Cytotoxicity against differentiated mouse P19 cells assessed as mitochondrial membrane potential at 1 uM after 72 hrs by TMRF dye based fluorescence assay relative to control; format: functional; in short: as §3
[23] = test system: P19; test: Cytotoxicity against differentiated mouse P19 cells assessed as mitochondrial superoxide anion level at 100 uM after 24 hrs by MitoSox dye based fluorescence assay relative to control; format: functional; in short: as §3
[24] = test system: P19; test: Cytotoxicity against differentiated mouse P19 cells assessed as mitochondrial membrane potential at 100 uM after 24 hrs by TMRF dye based fluorescence assay relative to control; format: functional; in short: as §3
[25] = test system: P19; test: Cytotoxicity against undifferentiated mouse P19 cells assessed as mitochondrial membrane potential at 100 uM after 24 hrs by TMRF dye based fluorescence assay relative to control; format: functional; in short: as §3
[26] = test system: P19; test: Cytotoxicity against undifferentiated mouse P19 cells assessed as mitochondrial superoxide anion level at 1 uM after 24 hrs by MitoSox dye based fluorescence assay relative to control; format: functional; in short: as §3
[27] = test system: P19; test: Cytotoxicity against undifferentiated mouse P19 cells assessed as mitochondrial membrane potential at 1 uM after 24 hrs by TMRF dye based fluorescence assay relative to control; format: functional; in short: as §3
[28] = test system: P19; test: Cytotoxicity against undifferentiated mouse P19 cells assessed as mitochondrial superoxide anion level at 100 uM after 24 hrs by MitoSox dye based fluorescence assay relative to control; format: functional; in short: as §3
[29] = biological target: T1, Hexokinase-2 (Mus musculus) (UniProt O08528); test: Inhibition of HK2 isolated from mouse undifferentiated P19 cell lysates at […] using [U-14C]-labeled glucose as substrate in presence of ATP and NADP by G6PD enzyme coupled spectrophotometric assay
T1 sequence (whole entry): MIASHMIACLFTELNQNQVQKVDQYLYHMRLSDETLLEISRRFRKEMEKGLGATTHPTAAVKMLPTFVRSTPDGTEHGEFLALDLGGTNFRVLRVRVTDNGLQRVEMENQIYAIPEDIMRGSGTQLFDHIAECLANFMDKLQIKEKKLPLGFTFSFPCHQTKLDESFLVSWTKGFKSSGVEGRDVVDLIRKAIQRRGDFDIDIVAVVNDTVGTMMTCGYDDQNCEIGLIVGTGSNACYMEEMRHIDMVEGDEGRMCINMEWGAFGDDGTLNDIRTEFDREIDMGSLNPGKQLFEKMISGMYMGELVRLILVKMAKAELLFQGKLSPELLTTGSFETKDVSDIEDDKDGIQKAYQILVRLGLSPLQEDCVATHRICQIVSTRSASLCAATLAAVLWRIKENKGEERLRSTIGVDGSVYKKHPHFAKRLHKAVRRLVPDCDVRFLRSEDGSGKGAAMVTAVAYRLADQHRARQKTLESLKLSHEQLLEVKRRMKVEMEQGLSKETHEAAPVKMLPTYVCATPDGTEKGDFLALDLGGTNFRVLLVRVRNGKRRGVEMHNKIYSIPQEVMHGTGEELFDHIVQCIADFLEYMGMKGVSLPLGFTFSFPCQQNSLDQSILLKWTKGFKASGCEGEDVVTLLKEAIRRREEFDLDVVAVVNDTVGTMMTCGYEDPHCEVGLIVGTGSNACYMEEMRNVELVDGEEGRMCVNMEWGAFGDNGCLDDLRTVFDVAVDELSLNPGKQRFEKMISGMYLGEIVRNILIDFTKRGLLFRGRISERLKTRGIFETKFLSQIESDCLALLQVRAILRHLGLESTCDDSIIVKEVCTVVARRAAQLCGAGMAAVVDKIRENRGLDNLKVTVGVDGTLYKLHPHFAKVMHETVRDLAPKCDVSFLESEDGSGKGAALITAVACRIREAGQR
In short: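 Hexokinase activity measured in supernatant of freshly prepared, centrifuged lysates of undifferentiated P19 cells. Buffer was 100 mM Tris-HCl pH 8.0 with 0.5 mM EDTA, 10 mM MgCl2, 2 mM glucose, 0.1 mM NADP and 0.1 U/ml G6PD. After 10 min preincubation at 37°C, 10 mM ATP was added to start the reaction. NADPH formation was followed at 340 nm. Four independent experiments, ≥4 repeats each.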

Row | Compound | Activity [1] [%] | Activity [2] [%] | Activity [3] [%] | Activity [4] [%] | Activity [5] [%] | Activity [6] [%] | Activity [7] [%] | Activity [8] [%] | Activity [9] [%] | Activity [10] [%] | Activity [11] [%] | Activity [12] [%] | other results
1 | O=C(c1ccc2c(c1)C(=O)N(c1c[nH]c(=O)[nH]c1=O)C2=O)c1ccc2c(c1)C(=O)N(c1c[nH]c(=O)[nH]c1=O)C2=O | 95.8 | 109.6 | 90.8 | 113.8 | 97.4 | 105 | 116.3 | 88.2 | 103.2 | 105.3 | 99.4 | 115.2 | –
2 | O=C(c1ccc2c(c1)C(=O)N(CCO)C2=O)c1ccc2c(c1)C(=O)N(CCO)C2=O | 96.2 | 113.8 | 80.5 | 101.5 | 106.7 | 99.4 | 113.3 | 108.4 | 107.8 | 103.7 | 92.4 | 83.9 | –
3 | O=C(c1ccc2c(c1)C(=O)N(c1ccc(O)cc1)C2=O)c1ccc2c(c1)C(=O)N(c1ccc(O)cc1)C2=O | 86.7 | 79.9 | 30.9 | 88.5 | 86.8 | 93.8 | 96.2 | 48.5 | 74.4 | 87.4 | 81.8 | 90.2 | Activity [13]: 138%; Activity [14]: 136.6%; Activity [15]: 93%; Activity [16]: 75.8%; Activity [17]: 116.7%; Activity [18]: 110.6%; Activity [19]: 78.4%; Activity [20]: 72.5%; Activity [21]: 118.8%; Activity [22]: 144.7%; Activity [23]: 113.2%; Activity [24]: 65.8%; Activity [25]: 206.6%; Activity [26]: 72.1%; Activity [27]: 176.1%; Activity [28]: 106.6%
4 | O=C(c1ccc2c(c1)C(=O)N(c1ccccc1O)C2=O)c1ccc2c(c1)C(=O)N(c1ccccc1O)C2=O | 95.6 | 101.2 | 79.8 | 103.5 | 106.5 | 99.4 | 105 | 93 | 99.7 | 105.3 | 102 | 103.6 | Activity [13]: 97.8%; Activity [14]: 93.3%; Activity [15]: 81.9%; Activity [16]: 111.1%; Activity [17]: 81.6%; Activity [18]: 117.8%; Activity [19]: 115.4%; Activity [20]: 129.9%; Activity [21]: 86%; Activity [22]: 89.4%; Activity [23]: 168%; Activity [24]: 112%; Activity [25]: 89.6%; Activity [26]: 108.7%; Activity [27]: 82.2%; Activity [28]: 108.3%
5 | O=C(c1ccc2c(c1)C(=O)N(CCCO)C2=O)c1ccc2c(c1)C(=O)N(CCCO)C2=O | 110.6 | 100 | 94.7 | 105 | 100 | 98.1 | 100.1 | 97.9 | 98.1 | 101.1 | 101.5 | 106 | –
6 | OC[C@H]1OC(O)C[C@@H](O)[C@@H]1O (some centres not stated) | 90.5 | 101.3 | 97.4 | 100.1 | 103.8 | 94.4 | 90.5 | 93.6 | 91.2 | 101.7 | 99.6 | 120.4 | inhibition [29]: Active
7 | O=C(c1ccc2c(c1)C(=O)N(c1nc[nH]n1)C2=O)c1ccc2c(c1)C(=O)N(c1nc[nH]n1)C2=O | 93.3 | 53.2 | 82 | 92.7 | 45.5 | 86.5 | 114 | 96 | 94 | 96.1 | 77.6 | 81.2 | –
